Results taken from paper PMC6427922 (Bioorganic & medicinal chemistry letters, 2018).
Entries after “also recorded” stand apart in the source; their conditions may differ. Where two headings read alike, the source gives them in different places.

Key:
M1 = details: cells and native systems; cited from earlier work
[1] = mice; cited from earlier work
[2] = rats; cited from earlier work
[3] = non-human primates; cited from earlier work
[4] = system: cognitive deficits induced by risperidone; details: cited from earlier work
hM1 [5] = target: T1, hM1 (Homo sapiens, UniProt P11229); format: cell-based; details: for M1 PAM activity in words (relative to 14 or comparators): hM1-CHO
T1 sequence (P11229 1-460): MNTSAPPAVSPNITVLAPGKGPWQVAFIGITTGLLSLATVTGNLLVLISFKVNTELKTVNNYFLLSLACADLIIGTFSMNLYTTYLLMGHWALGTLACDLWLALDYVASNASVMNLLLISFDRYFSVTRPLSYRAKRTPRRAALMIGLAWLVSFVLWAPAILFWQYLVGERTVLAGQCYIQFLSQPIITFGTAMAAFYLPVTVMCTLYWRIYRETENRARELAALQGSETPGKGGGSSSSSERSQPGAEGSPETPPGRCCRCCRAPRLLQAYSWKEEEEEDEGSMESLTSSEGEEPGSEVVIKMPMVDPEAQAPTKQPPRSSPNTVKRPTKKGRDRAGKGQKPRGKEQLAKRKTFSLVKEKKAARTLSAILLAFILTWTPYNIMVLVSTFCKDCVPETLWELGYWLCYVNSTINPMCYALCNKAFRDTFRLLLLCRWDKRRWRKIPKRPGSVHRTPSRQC
Method in brief: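 Calcium mobilization in CHO cells expressing human M1, with a fixed EC20 concentration of acetylcholine present. Read-outs are EC50, pEC50 and ACh Max. Values are means of three independent experiments, each run in triplicate. Fold changes are expressed against a racemic reference compound.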

[6] = Predicted hepatic clearance, human; format: in vitro ADME
[7] = Metabolite identification studies; format: in vitro ADME
hM1 [8] = target: T1, hM1; details: reference compound, racemate of 7; cited from earlier work
M2 = details: read-out: M2 EC50; selectivity; cited from earlier work
M3 = details: read-out: M3 EC50; selectivity; cited from earlier work
M4 = details: read-out: M4 EC50; selectivity; cited from earlier work
M5 = details: read-out: M5 EC50; selectivity; cited from earlier work
NR1 knock-down mice = details: cited from earlier work

O=C(N[C@H]1CCCC[C@@H]1O)[C@H]1CN(Cc2ccc(-n3cccn3)cc2)c2ccccc2O1 [compound 7]
M1 agonism (M1): devoid of M1 agonism; also recorded: devoid of agonist activity in native systems
Cholinergic toxicity [1]: devoid of cholinergic toxicity
Cholinergic toxicity [2]: devoid of cholinergic toxicity
Cholinergic toxicity [3]: devoid of cholinergic toxicity
Reversal of cognitive deficits induced by atypical antipsychotics [4]: reverse the cognitive deficits induced by atypical antipsychotics

O=C(N[C@H]1CCCC[C@@H]1O)C1CN(Cc2ccc(-n3cccn3)nc2)c2ccccc2O1 (some centres unmarked) [compound 18]
M1 PAM activity in words (relative to 14 or comparators) (hM1 [5]): equipotent to 14

O=C(N[C@H]1CCCC[C@@H]1O)C1CN(Cc2ccc(-n3cccn3)cc2)c2ccccc2O1 (some centres unmarked) [compound 14]
Predicted hepatic clearance CLhep, human [6]: 11.1 mL/min/kg
Route of metabolism [7]: P450-mediated debenzylation to afford 26
M1 pEC50 (hM1 [8]): 6.10 ± 0.13
EC50 (M2): > 30 µM
EC50 (M3): > 30 µM
EC50 (M4): > 30 µM
EC50 (M5): > 30 µM

O=C(NC1CCOCC1)C1CN(Cc2ccc(-n3cccn3)cc2)c2ccccc2O1 (centres unmarked) [25d]
Fold loss in M1 PAM activity on deletion of the hydroxyl group on the pyran ring (hM1 [5]; relative to pyran homolog 25c): ~ 34 fold

O=C(Nc1ncccc1O)C1CN(Cc2ccc(-n3cccn3)cc2)c2ccccc2O1 (centres unmarked) [25j]
M1 PAM activity in words (relative to 14 or comparators) (hM1 [5]): equipotent to 14
Route of metabolism [7]: amide hydrolysis by esterases liberating 27

O=C(N[C@H]1CCC[C@@H]1O)C1CN(Cc2ccc(-n3cccn3)cc2)c2ccccc2O1 (some centres unmarked) [25b]
M1 PAM activity in words (relative to 14 or comparators) (hM1 [5]): comparable activity

O=C(N[C@H]1CCCC[C@@H]1O)C1CN(Cc2ccc(-n3cccn3)cc2)c2c(F)cccc2O1 (some centres unmarked) [compound 21]
Fold decrease in M1 PAM activity relative to 14 (hM1 [5]; relative to 14): ~ 3 fold

Cn1nccc1-c1ccc(CN2CC(C(=O)N[C@H]3CCCC[C@@H]3O)Oc3ccccc32)cn1 (some centres unmarked) [28 k]
M1 PAM activity in words (relative to 14 or comparators) (hM1 [5]): active

O=C(N[C@H]1CCCC[C@@H]1O)C1CN(Cc2ccc(-n3cccn3)cc2)c2cc(F)ccc2O1 (some centres unmarked) [compound 22]
Fold increase in M1 PAM potency relative to 14 (hM1 [5]; relative to 14): ~ 3 fold

O=C(N[C@H]1CCCCC1=O)C1CN(Cc2ccc(-n3cccn3)cc2)c2ccccc2O1 (some centres unmarked) [25f]
M1 PAM activity in words (relative to 14 or comparators) (hM1 [5]): retained reasonable M1 PAM activity

O=C(N[C@H]1CCCC[C@@H]1O)C1CN(Cc2ccc(-n3cccc3)nc2)c2ccccc2O1 (some centres unmarked) [28j]
M1 PAM activity in words (relative to 14 or comparators) (hM1 [5]): increase in M1 PAM potency

NC1CCCCC1NC(=O)C1CN(Cc2ccc(-n3cccn3)cc2)c2ccccc2O1 (centres unmarked) [25e]
M1 PAM activity in words (relative to 14 or comparators) (hM1 [5]): retained reasonable M1 PAM activity

O=C(N[C@H]1CCCC[C@@H]1O)C1Cc2ccccc2N(Cc2ccc(-n3cccn3)cc2)C1 (some centres unmarked) [compound 15]
M1 PAM activity in words (relative to 14 or comparators) (hM1 [5]): essentially equipotent to 14

O=C(N[C@H]1CCCC[C@@H]1O)C1CN(Cc2ccc(-n3cccn3)cc2)c2cccc(F)c2O1 (some centres unmarked) [compound 24]
Fold increase in M1 PAM potency relative to 14 (hM1 [5]; relative to 14): ~7 fold

Cn1cc(-c2ccc(Cn3cc(C(=O)N[C@H]4CCCC[C@@H]4O)c4c(F)cc(F)cc43)cn2)cn1 [compound 6]
Efficacy in NR1 knock-down mice (NR1 knock-down mice): robust efficacy
